Among the data in ChEMBL document CHEMBL1156200, “Removal of sphingosine 1-phosphate receptor-3 (S1P(3)) agonism is essential, but inadequate to obtain immunomodulating 2-aminopropane-1,3-diol S1P(1) agonists with reduced effect on heart rate” (J Med Chem, 2010) are ED50, ID50 and EC50 values, retold here.

Where only a bound is given, the exact number is not on record here.

The test system of data set [1] is Mus musculus. The experiment in a line: Immunomodulatory activity in ip dosed BALB/c mouse assessed as reduction in lymphocyte using FITC-conjugated hamster antimouse CD3e antibody by flow cytometry. In kind it is functional. The procedure, abridged:
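Male BALB/c mice given the alcohol form intraperitoneally; peripheral blood taken from posterior vena cava 24 h later, hemolyzed and fixed. CD3+ T and CD45R+ (B220) B cells counted by two-colour flow cytometry. ED50 is the dose lowering lymphocyte count by 50% versus vehicle-treated controls; 5 animals per compound.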
On the technique in general: Flow cytometry measures light scatter and fluorescence of single cells or particles in a stream.

The subject of data set [2] is Rattus norvegicus. The experiment in a line: Toxicity in iv dosed Sprague-Dawley rat assessed as reduction in heart rate. The class given is organism-based. The settings on record: in vivo. The procedure, abridged: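 Male Sprague-Dawley rats anesthetized with ip pentobarbital sodium (50 mg/kg); phosphate form injected iv over about 30 s at 0.03 to 3 mg/kg. Heart rate counted from R waves of lead II ECG before dosing and 1, 2, 3, 4, 5, 10 and 15 min after. ID50 is the dose lowering heart rate by 50% versus vehicle control; 3-6 animals per compound.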

Data set [3] concerns the target Sphingosine 1-phosphate receptor 1 (Homo sapiens, UniProt P21453). The experiment in a line: Agonist activity at human S1P1 receptor expressed in human Chem1 cells assessed as intracellular calcium mobilization. In kind it is functional, cell-based. In general terms: Calcium flux is commonly read through the fluorescence of an indicator in the cells.
Data set [4] addresses Sphingosine 1-phosphate receptor 3 (Homo sapiens, UniProt Q99500). As to the kind of experiment: Agonist activity at human S1P3 receptor expressed in CHO cells assessed as intracellular calcium mobilization. The class given is functional, cell-based.

Chain of Sphingosine 1-phosphate receptor 3 (Q99500 whole entry): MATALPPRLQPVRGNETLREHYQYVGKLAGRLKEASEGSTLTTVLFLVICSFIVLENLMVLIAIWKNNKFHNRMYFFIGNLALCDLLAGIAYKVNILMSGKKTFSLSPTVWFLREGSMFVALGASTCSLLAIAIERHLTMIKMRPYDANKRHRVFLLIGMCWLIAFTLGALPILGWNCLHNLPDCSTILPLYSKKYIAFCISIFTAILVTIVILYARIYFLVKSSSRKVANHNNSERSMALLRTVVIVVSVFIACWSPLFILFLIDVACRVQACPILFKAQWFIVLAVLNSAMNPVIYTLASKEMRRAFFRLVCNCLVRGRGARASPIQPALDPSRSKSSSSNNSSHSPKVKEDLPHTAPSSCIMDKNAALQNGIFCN
Chain of Sphingosine 1-phosphate receptor 1 (P21453 whole entry): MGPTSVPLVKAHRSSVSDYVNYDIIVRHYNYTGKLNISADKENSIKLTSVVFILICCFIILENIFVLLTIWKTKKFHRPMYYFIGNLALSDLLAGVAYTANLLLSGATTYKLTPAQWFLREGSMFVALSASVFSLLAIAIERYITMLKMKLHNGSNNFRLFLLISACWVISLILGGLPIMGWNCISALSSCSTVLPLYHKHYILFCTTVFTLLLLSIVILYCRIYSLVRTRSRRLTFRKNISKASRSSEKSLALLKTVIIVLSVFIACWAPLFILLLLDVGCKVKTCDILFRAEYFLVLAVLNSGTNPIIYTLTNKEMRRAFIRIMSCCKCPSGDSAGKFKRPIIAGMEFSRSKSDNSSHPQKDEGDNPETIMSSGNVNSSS

One may read the ED50 as the midpoint of the dose-response relation. `NC(CO)(CO)CCc1ccc(-c2ccc(Sc3ccc(C(F)(F)F)cc3)cc2F)cc1`: in data set [1], the median effective dose (ED50) came to 0.34 mg/kg.
As to `COc1cccc(Sc2ccc(-c3ccc(CCC(N)(CO)CO)cc3)c(F)c2)c1`, the 50% effective dose (ED50) in data set [1] was determined as 0.11 mg/kg.
Same read-out and setting: the same measure for `CCCCOc1ccc(-c2ccc(CCC(N)(CO)CO)cc2)c(C)c1`: 3.4 mg/kg.
What is called EC50 is the concentration at which the effect is half-maximal. Turning to `CCCCOc1ccc(-c2ccc(CCC(N)(CO)COP(=O)(O)O)c(Cl)c2)cc1` (configuration not stated), the ID50 in data set [2] stood at 0.013 mg/kg. In addition, the results for the concentration for a half-maximal effect (EC50) in data set [3] and in data set [4] were 0.62 nM and greater than 1000 nM, respectively.
In the case of `CCCCOc1ccc(-c2ccc(CCC(N)(CO)COP(=O)(O)O)cc2)cc1` (configuration not stated), the ID50 in data set [2] amounted to 0.008 mg/kg. Further, the values for the EC50 in data set [3] and in data set [4] were 0.81 nM and greater than 1000 nM, respectively.
On to `NC(CO)(CO)CCc1ccc(-c2ccc(OCc3ccccc3)cc2)cc1Cl`, for which the ED50 in data set [1] is 0.13 mg/kg.
Regarding `CC(C)c1ccc(Sc2ccc(-c3ccc(CCC(N)(CO)CO)cc3)c(F)c2)cc1`, the median effective dose (ED50) in data set [1] worked out at 0.15 mg/kg.
Consider `CCCCOc1ccc(-c2ccc(CCC(N)(CO)COP(=O)(O)O)cc2)c(F)c1.F` (configuration not stated), for which the ID50 in data set [2] is 0.009 mg/kg. For the same compound, the EC50 turned out to be 0.53 nM in data set [3] and 51 nM in data set [4].
On to `CCCCOc1ccc(-c2ccc(CCC(N)(CO)CO)cc2)cc1F`, for which the ED50 in data set [1] is 0.21 mg/kg.
Take `NC(CO)(CO)CCc1ccc(-c2ccc(Sc3cccc(F)c3)cc2F)cc1`: the ED50 in data set [1] was found to be 0.16 mg/kg.
For the compound `NC(CO)(CCc1ccc(-c2ccc(OCc3ccccc3)cc2)cc1Cl)COP(=O)(O)O` (configuration not stated), in data set [2], the ID50 stood at 0.017 mg/kg. Further, the half-maximal effective concentration (EC50) in data set [3] came to 1.6 nM; in data set [4], 13 nM.
For `CCCCCCCCc1ccc(CCC(N)(CO)CO)cc1` [FINGOLIMOD], the median effective dose (ED50) in data set [1] amounted to 0.02 mg/kg.
As for `NC(CO)(CO)CCc1ccc(-c2ccc(SCc3ccccc3)cc2)cc1Cl`, the 50% effective dose (ED50) in data set [1] came to 0.08 mg/kg.
`Cc1ccc(Sc2ccc(-c3ccc(CCC(N)(CO)COP(=O)(O)O)c(Cl)c3)c(F)c2)cc1` (configuration not stated): in data set [2], the ID50 turned out to be 0.016 mg/kg. For the same compound, the EC50 in data set [3] is 4.2 nM; in data set [4], greater than 1000 nM.
With `Cc1cccc(Sc2ccc(-c3ccc(CCC(N)(CO)COP(=O)(O)O)cc3)c(F)c2)c1` (configuration not stated), in data set [2], the ID50 was 0.063 mg/kg. The concentration giving a half-maximal response (EC50) in data set [3] was 2 nM; in data set [4] it was greater than 1000 nM.
Regarding `Cc1cccc(Sc2ccc(-c3ccc(CCC(N)(CO)CO)cc3)c(F)c2)c1`, the ED50 in data set [1] is 0.13 mg/kg.
Take `CCCCCc1ccc(-c2ccc(CCC(N)(CO)COP(=O)(O)O)cc2)c(F)c1` (configuration not stated): the figures for the EC50 in data set [3] and in data set [4] were 1.1 nM and greater than 1000 nM, respectively.
For the compound `Cc1ccc(Sc2ccc(-c3ccc(CCC(N)(CO)COP(=O)(O)O)cc3)c(F)c2)cc1` (configuration not stated), the values for the EC50 in data set [3] and in data set [4] were 3 nM and greater than 1000 nM, respectively.
Regarding `NC(CO)(CO)CCc1ccc(-c2ccc(Sc3ccccc3)cc2F)cc1`, the 50% effective dose (ED50) in data set [1] turned out to be 0.42 mg/kg.
On the same count and under the same terms, the same measure for `Cc1ccc(Sc2ccc(-c3ccc(CCC(N)(CO)CO)cc3)c(F)c2)cc1`: 0.05 mg/kg; for `Cc1ccc(Sc2ccc(-c3ccc(CCC(N)(CO)CO)c(Cl)c3)c(F)c2)cc1`: 0.04 mg/kg; for `Cc1ccc(Oc2ccc(-c3ccc(CCC(N)(CO)CO)cc3)c(F)c2)cc1`: 0.04 mg/kg.
As to `CCCCCCCCc1ccc(CCC(N)(CO)COP(=O)(O)O)cc1` (configuration not stated), the ID50 in data set [2] is 0.012 mg/kg.
In the case of `NC(CO)(CCc1ccc(-c2ccc(Sc3ccccc3)cc2F)cc1)COP(=O)(O)O` (configuration not stated), the EC50 in data set [3] is 3.6 nM; in data set [4] it was greater than 1000 nM.
With `CCCCOc1ccc(-c2ccc(CCC(N)(CO)CO)cc2)c(F)c1`, the median effective dose (ED50) in data set [1] was 0.06 mg/kg.
Regarding `NC(CO)(CCc1ccc(-c2ccc(SCc3ccccc3)cc2F)cc1)COP(=O)(O)O` (configuration not stated), the ID50 in data set [2] amounted to 0.008 mg/kg. Further, the concentration for a half-maximal effect (EC50) in data set [3] amounted to 0.84 nM; in data set [4] it was 4.9 nM.
As for `NC(CO)(CCc1ccc(-c2ccc(Oc3ccccc3)cc2)cc1)COP(=O)(O)O` (configuration not stated), the ID50 in data set [2] is 0.14 mg/kg. For the same compound, the EC50 in data set [3] is 21 nM; in data set [4], greater than 1000 nM.
`NC(CO)(CO)CCc1ccc(-c2ccc(OCc3ccccc3)cc2F)cc1`: in data set [1], the 50% effective dose (ED50) worked out at 0.01 mg/kg.
On the same count and under the same terms, the same measure for `CCCCOc1ccc(-c2ccc(CCC(N)(CO)CO)cc2)cc1`: 0.22 mg/kg; for `NC(CO)(CO)CCc1ccc(-c2ccc(Oc3ccccc3)cc2)cc1`: 0.25 mg/kg.
For the compound `NC(CO)(CO)CCc1ccc(-c2ccc(Sc3ccc(F)cc3)cc2F)cc1`, the 50% effective dose (ED50) in data set [1] is 0.07 mg/kg.
Consider `CCCCCc1ccc(-c2ccc(CCC(N)(CO)COP(=O)(O)O)c(Cl)c2)cc1` (configuration not stated), for which the EC50 in data set [3] is 0.64 nM; in data set [4] it was greater than 1000 nM.
The like results for `CCCCOc1cc(F)c(-c2ccc(CCC(N)(CO)COP(=O)(O)O)cc2)cc1F` (configuration not stated) were, in that order, 1.2 nM and greater than 1000 nM.
For the compound `CCCCOc1ccc(-c2ccc(CCC(N)(CO)COP(=O)(O)O)cc2)cc1F` (configuration not stated), the values for the EC50 in data set [3] and in data set [4] were 1.3 nM and greater than 1000 nM, respectively.
In the case of `COc1ccc(Sc2ccc(-c3ccc(CCC(N)(CO)CO)cc3)c(F)c2)cc1`, the ED50 in data set [1] amounted to 0.28 mg/kg.
Same read-out and setting: to `CCCCOc1ccc(-c2ccc(CCC(N)(CO)CO)cc2)cc1Cl` belongs 1.3 mg/kg.
Consider `NC(CO)(CCc1ccc(-c2ccc(Oc3ccccc3)cc2)cc1Cl)COP(=O)(O)O` (configuration not stated), for which the ID50 in data set [2] was found to be 0.087 mg/kg. For the same compound, the values for the 50% effective concentration (EC50) in data set [3] and in data set [4] were 4.7 nM and greater than 1000 nM, respectively.
As for `CCCCOc1ccc(-c2ccc(CCC(N)(CO)CO)c(Cl)c2)cc1`, the ED50 in data set [1] stood at 0.08 mg/kg.
As for `NC(CO)(CO)CCc1ccc(-c2ccc(SCc3ccccc3)cc2F)cc1`, the ED50 in data set [1] came out at 0.04 mg/kg.
Turning to `CCCCCc1ccc(-c2ccc(CCC(N)(CO)CO)c(Cl)c2)cc1`, the ED50 in data set [1] came to 0.11 mg/kg.
With `Cc1ccc(Oc2ccc(-c3ccc(CCC(N)(CO)COP(=O)(O)O)cc3)c(F)c2)cc1` (configuration not stated), the ID50 in data set [2] came to 0.016 mg/kg. The concentration for a half-maximal effect (EC50) turned out to be 1.8 nM in data set [3] and 83 nM in data set [4].
With `CCCCOc1ccc(-c2ccc(CCC(N)(CO)COP(=O)(O)O)cc2)cc1Cl` (configuration not stated), the EC50 in data set [3] is 3.1 nM; in data set [4] it was greater than 1000 nM.
On to `CCCCCc1ccc(-c2ccc(CCC(N)(CO)CO)cc2)c(F)c1`, for which, in data set [1], the 50% effective dose (ED50) came to 0.1 mg/kg.
Same read-out and setting: the same measure for `NC(CO)(CO)CCc1ccc(-c2ccc(Oc3ccccc3)cc2)cc1Cl`: 0.16 mg/kg; for `CCc1ccc(Sc2ccc(-c3ccc(CCC(N)(CO)CO)cc3)c(F)c2)cc1`: 0.04 mg/kg; for `CCCCOc1cc(F)c(-c2ccc(CCC(N)(CO)CO)cc2)cc1F`: 0.15 mg/kg.
`NC(CO)(CCc1ccc(-c2ccc(OCc3ccccc3)cc2F)cc1)COP(=O)(O)O` (configuration not stated): the ID50 in data set [2] was 0.014 mg/kg. The EC50 is 1.1 nM in data set [3] and 4.1 nM in data set [4].
As to `NC(CO)(CO)CCc1ccc(-c2ccc(Sc3ccc(Cl)cc3)cc2F)cc1`, the ED50 in data set [1] worked out at 0.18 mg/kg.
